# From PubChem BioAssay AID1537 (The Scripps Research Institute Molecular Screening Center, 2009)
# The other results are listed elsewhere or left out. The source made the active and inactive calls.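 How the source made its calls: active means inhibition above the hit cutoff derived for the primary screen (cut at about 15% in these data); inactive means the rest.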
# Target: Serine hydrolase RBBP9 (Homo sapiens) (UniProt O75884)
# Test: human RBBP9 inhibitors, retest, confirmation, biochemical, fluorescence polarization, FP-Rh probe, triplicate (AID 1537);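 further: 0% = RBBP9 with DMSO and 100% = wells lacking RBBP9 protein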
# Conditions: recombinant RBBP9, FP-Rh probe fluorescence polarization; at 7.94 µM; hits give high values
# How it was run: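 Test system – RBBP9 serine hydrolase enzyme, human · Amount – RBBP9 at 2.5 µM in dispensed enzyme solution · Buffer or medium – Tris/NaCl/Pluronic buffer, pH 8.0 · Reagent – FP-Rh probe · Dosing – single compound dose, 7.94 µM final · Timing – 30 min preincubation at 25 °C, 45 min probe labelling · Technique – fluorescence polarization, 525/598 nm · Replicates – triplicate wells per compound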
# Serine hydrolase RBBP9 (Homo sapiens), sequence (O75884 whole entry, looked up): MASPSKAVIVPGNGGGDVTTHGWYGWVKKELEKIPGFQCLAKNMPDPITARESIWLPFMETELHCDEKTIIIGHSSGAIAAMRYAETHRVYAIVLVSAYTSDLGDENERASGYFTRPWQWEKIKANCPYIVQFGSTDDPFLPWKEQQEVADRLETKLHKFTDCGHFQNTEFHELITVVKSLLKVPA
row,SMILES,inhibition
1,CC(C)OCCCNC(=O)CNC(=O)c1cccs1,11% (inactive)
2,COc1cc(/C=N/NC(=O)Nc2ccccc2)ccc1OCCOc1ccccc1C,0.38% (inactive)
3,CC1=NOC(=O)/C1=C\c1ccccc1,4.74% (inactive)
4,Cc1ccnc(-n2sc3ccccc3c2=O)n1,72.8% (active)
5,C/C(=N/Nc1nc(-c2ccccc2)c(CC(=O)O)s1)c1ccccc1,31.2% (active)
6,Oc1ccc(N=Cc2sc3ccccc3c2Cl)cc1,12.5% (inactive)
7,COc1ccc(-n2nnnc2SCc2nc(N)nc(N3CCOCC3)n2)cc1,3.53% (inactive)
8,CCc1ccccc1NC1c2ccccc2C(=O)N1c1cccnc1 (stereo not drawn),3.9% (inactive)
9,Cc1cc(F)ccc1S(=O)(=O)N1CCCOC1CNC(=O)C(=O)NCCC1=CCCCC1 (stereo not drawn),10.6% (inactive)
10,Cc1cc([N+](=O)[O-])nn1Cc1ccc(F)cc1,11.8% (inactive)
11,COc1ccc2c(c1)C(C)=CC(C)(C)N2C(=O)Nc1ccccc1,2.49% (inactive)
12,CCN(CC)C(=O)N1CCN(C(=O)c2ccc(C)cn2)CC1,9.27% (inactive)
13,Nn1c(Cc2cccc3ccccc23)nnc1SCC(=O)N1CC(=O)Nc2ccccc21,6.4% (inactive)
14,CCC(=O)c1ccc(OCC(O)CN2CCN(c3cccc(C(F)(F)F)c3)CC2)cc1 (stereo not drawn),7.26% (inactive)
15,Cn1sc(=O)c2cc(S(=O)(=O)NC3CC3)ccc21,26.9% (active)
16,O=c1[nH]n(-c2ccc([N+](=O)[O-])cc2)c(=O)c2ccccc12,20.4% (active)
17,COc1cc(C2C(C(=O)OCCC#N)=C(C)NC3=C2S(=O)(=O)c2ccccc23)cc(OC)c1OC (stereo not drawn),1.17% (inactive)
18,C=CS(=O)c1sc(Cl)c(N2CCOCC2)c1[N+](=O)[O-] (stereo not drawn),34.7% (active)
19,O=C(CCCC(=O)N(CC(=O)NC1CCCC1)Cc1ccccc1Cl)Nc1ccccn1,1.03% (inactive)
20,COc1cccc(NC(=O)c2ccc3c(SCC(=O)O)c4c(nc3c2)CCCC4)c1,6.99% (inactive)
21,O=C1C=CC(=O)N1c1ccc(N2CCCCC2)cc1,25.9% (active)
22,COc1ccc(N2C(=O)C3CCCN3C2c2cc(OC)c(OC)cc2OC)cc1 (stereo not drawn),3.25% (inactive)
23,COc1ccc(NS(=O)(=O)c2cc(NC(=O)CC(=O)c3ccc([N+](=O)[O-])cc3)ccc2C)cc1,-3.45% (inactive)
24,CCC(=O)N1CCCc2ccccc21,0.8% (inactive)
25,COCCN(Cc1nc(-c2ccc(C(F)(F)F)cc2)no1)C(C)C,1.94% (inactive)
26,O=[N+]([O-])c1c(NCCO)cc(Sc2nc3ccccc3s2)c2nonc12,45.7% (active)
27,Cc1ccc(NC(=O)CN2CCC(C(N)=O)CC2)cc1[N+](=O)[O-],2.36% (inactive)
28,CCOc1ccc2[nH]c(=O)c(C(c3nnnn3CCOC)N3CCOCC3)cc2c1 (stereo not drawn),1.76% (inactive)
